# Experimental data: ChEMBL document CHEMBL3351385, “Synthesis and preliminary mechanistic evaluation of 5-(p-tolyl)-1-(quinolin-2-yl)pyrazole-3-carboxylic acid amides with potent antiproliferative activity on human cancer cell lines” (Eur J Med Chem, 2014)
# Tests used:
# [1] = Induction of cell cycle arrest in human Mahlavu cells assessed as accumulation at G2/M phase at cytotoxic IC50 level after 48 hrs by propidium iodide staining based FACS method; assay type: functional
# [2] = molecular target: Dual specificity mitogen-activated protein kinase kinase 2 (Homo sapiens) (UniProt P36507); experiment: Inhibition of MKK2 (unknown origin) assessed as remaining enzyme activity at 10 uM by radioactive [33P]-ATP filter binding assay
# [3] = molecular target: Mitogen-activated protein kinase 8 (Homo sapiens) (UniProt P45983); experiment: Inhibition of JNK1 (unknown origin) assessed as remaining enzyme activity at 10 uM by radioactive [33P]-ATP filter binding assay
# [4] = molecular target: Mitogen-activated protein kinase 9 (Homo sapiens) (UniProt P45984); experiment: Inhibition of JNK2 (unknown origin) assessed as remaining enzyme activity at 10 uM by radioactive [33P]-ATP filter binding assay
# [5] = molecular target: Ribosomal protein S6 kinase alpha-1 (Homo sapiens) (UniProt Q15418); experiment: Inhibition of RSK1 (unknown origin) assessed as remaining enzyme activity at 10 uM by radioactive [33P]-ATP filter binding assay
# [6] = molecular target: Ribosomal protein S6 kinase beta-1 (Homo sapiens) (UniProt P23443); experiment: Inhibition of S6K1 (unknown origin) assessed as remaining enzyme activity at 10 uM by radioactive [33P]-ATP filter binding assay
# [7] = molecular target: Rho-associated protein kinase 2 (Homo sapiens) (UniProt O75116); experiment: Inhibition of ROCK2 (unknown origin) assessed as remaining enzyme activity at 10 uM by radioactive [33P]-ATP filter binding assay
# [8] = molecular target: Calcium/calmodulin-dependent protein kinase type 1 (Homo sapiens) (UniProt Q14012); experiment: Inhibition of CAMK1 (unknown origin) assessed as remaining enzyme activity at 10 uM by radioactive [33P]-ATP filter binding assay
# Outline: (§1)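 A single 10 µM concentration was tested across a 140-kinase panel. Activity was measured by a radioactive 33P-ATP filter-binding assay run at the International Center for Kinase Profiling, University of Dundee.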
# [9] = molecular target: Serine/threonine-protein kinase Chk1 (Homo sapiens) (UniProt O14757); experiment: Inhibition of CHK1 (unknown origin) assessed as remaining enzyme activity at 10 uM by radioactive [33P]-ATP filter binding assay; outline: as §1
# [10] = molecular target: CDK9/cyclin T1 (Homo sapiens) (UniProt O60563+P50750); experiment: Inhibition of CDK9/Cyclin-T1 (unknown origin) assessed as remaining enzyme activity at 10 uM by radioactive [33P]-ATP filter binding assay; assay type: protein-complex assay; outline: as §1
# [11] = molecular target: Aurora kinase A (Homo sapiens) (UniProt O14965); experiment: Inhibition of Aurora A (unknown origin) assessed as remaining enzyme activity at 10 uM by radioactive [33P]-ATP filter binding assay; outline: as §1
# [12] = molecular target: Aurora kinase B (Homo sapiens) (UniProt Q96GD4); experiment: Inhibition of Aurora B (unknown origin) assessed as remaining enzyme activity at 10 uM by radioactive [33P]-ATP filter binding assay; outline: as §1
# [13] = molecular target: Serine/threonine-protein kinase MARK2 (Homo sapiens) (UniProt Q7KZI7); experiment: Inhibition of MARK2 (unknown origin) assessed as remaining enzyme activity at 10 uM by radioactive [33P]-ATP filter binding assay
# [14] = molecular target: Tyrosine-protein kinase CSK (Homo sapiens) (UniProt P41240); experiment: Inhibition of CSK (unknown origin) assessed as remaining enzyme activity at 10 uM by radioactive [33P]-ATP filter binding assay; outline: as §1
# [15] = molecular target: Tyrosine-protein kinase ZAP-70 (Homo sapiens) (UniProt P43403); experiment: Inhibition of ZAP70 (unknown origin) assessed as remaining enzyme activity at 10 uM by radioactive [33P]-ATP filter binding assay
# [16] = molecular target: Protein-tyrosine kinase 6 (Homo sapiens) (UniProt Q13882); experiment: Inhibition of BRK (unknown origin) assessed as remaining enzyme activity at 10 uM by radioactive [33P]-ATP filter binding assay; outline: as §1
# [17] = molecular target: Fibroblast growth factor receptor 1 (Homo sapiens) (UniProt P11362); experiment: Inhibition of FGFR1 (unknown origin) assessed as remaining enzyme activity at 10 uM by radioactive [33P]-ATP filter binding assay; outline: as §1
# [18] = molecular target: Insulin receptor (Homo sapiens) (UniProt P06213); experiment: Inhibition of IR (unknown origin) assessed as remaining enzyme activity at 10 uM by radioactive [33P]-ATP filter binding assay
# [19] = molecular target: Serine/threonine-protein kinase PAK 6 (Homo sapiens) (UniProt Q9NQU5); experiment: Inhibition of PAK6 (unknown origin) assessed as remaining enzyme activity at 10 uM by radioactive [33P]-ATP filter binding assay
# [20] = molecular target: Casein kinase I isoform delta (Homo sapiens) (UniProt P48730); experiment: Inhibition of CK1delta (unknown origin) assessed as remaining enzyme activity at 10 uM by radioactive [33P]-ATP filter binding assay; outline: as §1
# [21] = molecular target: Dual specificity tyrosine-phosphorylation-regulated kinase 2 (Homo sapiens) (UniProt Q92630); experiment: Inhibition of DYRK2 (unknown origin) assessed as remaining enzyme activity at 10 uM by radioactive [33P]-ATP filter binding assay; outline: as §1
# [22] = molecular target: Serine/threonine-protein kinase Nek2 (Homo sapiens) (UniProt P51955); experiment: Inhibition of NEK2A (unknown origin) assessed as remaining enzyme activity at 10 uM by radioactive [33P]-ATP filter binding assay
# [23] = molecular target: Inhibitor of nuclear factor kappa-B kinase subunit beta (Homo sapiens) (UniProt O14920); experiment: Inhibition of IKKbeta (unknown origin) assessed as remaining enzyme activity at 10 uM by radioactive [33P]-ATP filter binding assay
# [24] = molecular target: Serine/threonine-protein kinase pim-2 (Homo sapiens) (UniProt Q9P1W9); experiment: Inhibition of PIM2 (unknown origin) assessed as remaining enzyme activity at 10 uM by radioactive [33P]-ATP filter binding assay
# [25] = molecular target: SRSF protein kinase 1 (Homo sapiens) (UniProt Q96SB4); experiment: Inhibition of SRPK1 (unknown origin) assessed as remaining enzyme activity at 10 uM by radioactive [33P]-ATP filter binding assay
# [26] = molecular target: Eukaryotic elongation factor 2 kinase (Homo sapiens) (UniProt O00418); experiment: Inhibition of EF2K (unknown origin) assessed as remaining enzyme activity at 10 uM by radioactive [33P]-ATP filter binding assay; outline: as §1
# [27] = molecular target: Homeodomain-interacting protein kinase 3 (Homo sapiens) (UniProt Q9H422); experiment: Inhibition of HIPK3 (unknown origin) assessed as remaining enzyme activity at 10 uM by radioactive [33P]-ATP filter binding assay
# [28] = molecular target: Serine/threonine-protein kinase PAK 2 (Homo sapiens) (UniProt Q13177); experiment: Inhibition of PAK2 (unknown origin) assessed as remaining enzyme activity at 10 uM by radioactive [33P]-ATP filter binding assay
# [29] = molecular target: Serine/threonine-protein kinase 16 (Homo sapiens) (UniProt O75716); experiment: Inhibition of MPSK1 (unknown origin) assessed as remaining enzyme activity at 10 uM by radioactive [33P]-ATP filter binding assay
# [30] = molecular target: Serine/threonine-protein kinase ULK1 (Homo sapiens) (UniProt O75385); experiment: Inhibition of ULK1 (unknown origin) assessed as remaining enzyme activity at 10 uM by radioactive [33P]-ATP filter binding assay
# Ribosomal protein S6 kinase beta-1 (Homo sapiens), sequence (P23443 whole entry, looked up): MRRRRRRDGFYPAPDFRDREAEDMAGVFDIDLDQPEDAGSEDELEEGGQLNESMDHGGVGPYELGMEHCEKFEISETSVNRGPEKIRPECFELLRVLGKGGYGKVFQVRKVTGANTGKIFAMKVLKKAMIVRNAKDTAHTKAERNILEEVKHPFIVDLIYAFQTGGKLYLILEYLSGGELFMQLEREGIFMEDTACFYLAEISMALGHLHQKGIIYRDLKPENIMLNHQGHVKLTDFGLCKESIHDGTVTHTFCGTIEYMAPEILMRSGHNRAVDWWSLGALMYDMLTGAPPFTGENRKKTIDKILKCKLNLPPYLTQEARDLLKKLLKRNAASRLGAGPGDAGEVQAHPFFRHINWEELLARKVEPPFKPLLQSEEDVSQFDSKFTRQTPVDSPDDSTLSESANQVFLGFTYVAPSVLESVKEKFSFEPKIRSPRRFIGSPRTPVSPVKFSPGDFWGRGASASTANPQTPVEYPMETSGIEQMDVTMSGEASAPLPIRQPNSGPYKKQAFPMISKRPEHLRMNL
# Dual specificity mitogen-activated protein kinase kinase 2 (Homo sapiens), sequence (P36507 whole entry): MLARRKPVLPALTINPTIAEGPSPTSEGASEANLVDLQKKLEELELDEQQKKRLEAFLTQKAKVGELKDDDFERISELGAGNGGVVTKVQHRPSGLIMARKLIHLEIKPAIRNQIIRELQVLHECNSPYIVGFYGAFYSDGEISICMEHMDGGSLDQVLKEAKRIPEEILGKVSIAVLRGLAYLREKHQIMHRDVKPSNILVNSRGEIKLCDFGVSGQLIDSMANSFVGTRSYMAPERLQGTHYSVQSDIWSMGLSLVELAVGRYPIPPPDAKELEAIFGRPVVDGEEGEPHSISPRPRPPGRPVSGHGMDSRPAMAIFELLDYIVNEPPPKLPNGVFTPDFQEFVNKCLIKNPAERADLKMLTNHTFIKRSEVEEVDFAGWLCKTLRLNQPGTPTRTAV
# SRSF protein kinase 1 (Homo sapiens), sequence (Q96SB4 whole entry): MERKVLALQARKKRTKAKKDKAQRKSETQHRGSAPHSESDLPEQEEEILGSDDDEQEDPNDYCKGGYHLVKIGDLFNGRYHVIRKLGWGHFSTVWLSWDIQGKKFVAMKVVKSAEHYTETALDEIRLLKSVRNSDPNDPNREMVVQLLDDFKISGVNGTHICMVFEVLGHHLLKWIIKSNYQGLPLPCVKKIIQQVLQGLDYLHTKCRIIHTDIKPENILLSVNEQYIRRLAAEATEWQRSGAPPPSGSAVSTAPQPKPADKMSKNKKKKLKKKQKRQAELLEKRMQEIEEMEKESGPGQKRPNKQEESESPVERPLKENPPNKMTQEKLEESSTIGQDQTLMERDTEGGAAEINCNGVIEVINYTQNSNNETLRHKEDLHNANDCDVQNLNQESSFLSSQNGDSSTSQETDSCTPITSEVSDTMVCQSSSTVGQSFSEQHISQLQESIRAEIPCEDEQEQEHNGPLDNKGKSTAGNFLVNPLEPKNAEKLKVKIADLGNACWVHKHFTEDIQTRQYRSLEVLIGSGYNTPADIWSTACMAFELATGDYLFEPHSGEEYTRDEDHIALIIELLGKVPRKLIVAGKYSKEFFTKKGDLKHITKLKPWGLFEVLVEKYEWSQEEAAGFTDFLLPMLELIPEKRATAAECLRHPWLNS
# Serine/threonine-protein kinase PAK 2 (Homo sapiens), sequence (Q13177 whole entry): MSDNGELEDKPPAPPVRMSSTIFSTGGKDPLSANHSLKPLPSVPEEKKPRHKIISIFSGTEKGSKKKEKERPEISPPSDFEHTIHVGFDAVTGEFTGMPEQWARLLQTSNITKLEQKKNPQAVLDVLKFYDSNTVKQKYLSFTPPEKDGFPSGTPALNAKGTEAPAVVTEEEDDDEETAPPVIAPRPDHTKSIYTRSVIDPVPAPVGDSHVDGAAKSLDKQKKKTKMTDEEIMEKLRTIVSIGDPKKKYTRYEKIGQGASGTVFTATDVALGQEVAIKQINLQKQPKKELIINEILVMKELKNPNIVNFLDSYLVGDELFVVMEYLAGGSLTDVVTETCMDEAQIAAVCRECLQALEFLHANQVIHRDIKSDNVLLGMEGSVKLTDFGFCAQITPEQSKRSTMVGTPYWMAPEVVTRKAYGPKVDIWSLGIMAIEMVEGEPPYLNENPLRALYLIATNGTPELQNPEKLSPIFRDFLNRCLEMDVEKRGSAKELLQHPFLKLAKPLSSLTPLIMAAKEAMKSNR
# Protein-tyrosine kinase 6 (Homo sapiens), sequence (Q13882 whole entry, looked up): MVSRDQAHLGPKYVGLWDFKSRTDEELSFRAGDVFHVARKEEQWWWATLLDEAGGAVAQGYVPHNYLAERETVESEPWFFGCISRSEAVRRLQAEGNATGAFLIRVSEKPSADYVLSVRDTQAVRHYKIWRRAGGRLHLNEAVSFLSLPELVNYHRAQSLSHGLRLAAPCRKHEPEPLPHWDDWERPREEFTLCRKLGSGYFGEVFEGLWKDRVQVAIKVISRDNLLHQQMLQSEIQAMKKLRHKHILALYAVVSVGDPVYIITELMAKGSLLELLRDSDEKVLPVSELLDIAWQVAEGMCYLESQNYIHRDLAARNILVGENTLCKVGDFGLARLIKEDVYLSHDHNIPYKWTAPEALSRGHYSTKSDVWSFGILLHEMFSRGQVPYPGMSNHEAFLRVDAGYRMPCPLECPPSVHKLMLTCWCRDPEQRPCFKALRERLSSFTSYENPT
# Aurora kinase B (Homo sapiens), sequence (Q96GD4 whole entry): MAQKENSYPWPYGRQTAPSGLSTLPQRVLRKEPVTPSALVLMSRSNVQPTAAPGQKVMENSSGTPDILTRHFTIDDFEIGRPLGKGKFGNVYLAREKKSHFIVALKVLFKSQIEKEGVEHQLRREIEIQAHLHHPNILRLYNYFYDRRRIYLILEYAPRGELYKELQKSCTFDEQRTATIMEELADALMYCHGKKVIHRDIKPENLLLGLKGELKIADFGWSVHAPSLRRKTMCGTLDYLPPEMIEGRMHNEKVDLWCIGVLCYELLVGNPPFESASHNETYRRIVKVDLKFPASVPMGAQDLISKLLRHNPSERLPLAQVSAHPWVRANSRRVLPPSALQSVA
# Eukaryotic elongation factor 2 kinase (Homo sapiens), sequence (O00418 whole entry): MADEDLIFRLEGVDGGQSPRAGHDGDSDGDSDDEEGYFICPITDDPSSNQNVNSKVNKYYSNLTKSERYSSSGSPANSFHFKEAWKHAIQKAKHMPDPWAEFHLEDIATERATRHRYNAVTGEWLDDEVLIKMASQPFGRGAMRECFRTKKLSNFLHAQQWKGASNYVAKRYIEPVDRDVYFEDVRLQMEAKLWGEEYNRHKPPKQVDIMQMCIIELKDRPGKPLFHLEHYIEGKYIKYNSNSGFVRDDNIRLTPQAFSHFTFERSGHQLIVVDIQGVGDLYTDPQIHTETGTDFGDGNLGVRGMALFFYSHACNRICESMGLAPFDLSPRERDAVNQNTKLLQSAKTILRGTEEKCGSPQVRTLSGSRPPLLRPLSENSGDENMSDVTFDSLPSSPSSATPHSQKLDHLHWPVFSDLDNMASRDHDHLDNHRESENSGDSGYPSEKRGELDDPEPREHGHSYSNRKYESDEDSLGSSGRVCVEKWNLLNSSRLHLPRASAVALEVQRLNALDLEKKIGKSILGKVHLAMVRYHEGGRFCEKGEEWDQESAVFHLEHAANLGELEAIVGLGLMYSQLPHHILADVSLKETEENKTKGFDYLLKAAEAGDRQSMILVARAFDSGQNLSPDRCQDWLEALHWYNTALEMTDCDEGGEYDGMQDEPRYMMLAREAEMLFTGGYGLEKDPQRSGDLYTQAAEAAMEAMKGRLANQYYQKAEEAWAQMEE
# Mitogen-activated protein kinase 8 (Homo sapiens), sequence (P45983 whole entry): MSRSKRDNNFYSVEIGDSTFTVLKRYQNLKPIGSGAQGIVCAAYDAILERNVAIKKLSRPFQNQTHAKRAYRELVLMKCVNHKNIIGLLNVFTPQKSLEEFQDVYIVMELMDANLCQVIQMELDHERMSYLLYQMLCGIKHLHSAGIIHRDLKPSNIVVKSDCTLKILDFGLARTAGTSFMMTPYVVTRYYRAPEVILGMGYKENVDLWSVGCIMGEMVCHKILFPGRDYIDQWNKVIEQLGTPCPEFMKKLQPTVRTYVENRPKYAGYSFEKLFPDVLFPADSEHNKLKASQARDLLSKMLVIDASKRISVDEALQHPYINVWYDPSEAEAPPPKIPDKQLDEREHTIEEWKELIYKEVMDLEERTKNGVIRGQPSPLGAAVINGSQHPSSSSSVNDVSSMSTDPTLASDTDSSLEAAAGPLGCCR
# Serine/threonine-protein kinase pim-2 (Homo sapiens), sequence (Q9P1W9 whole entry, looked up): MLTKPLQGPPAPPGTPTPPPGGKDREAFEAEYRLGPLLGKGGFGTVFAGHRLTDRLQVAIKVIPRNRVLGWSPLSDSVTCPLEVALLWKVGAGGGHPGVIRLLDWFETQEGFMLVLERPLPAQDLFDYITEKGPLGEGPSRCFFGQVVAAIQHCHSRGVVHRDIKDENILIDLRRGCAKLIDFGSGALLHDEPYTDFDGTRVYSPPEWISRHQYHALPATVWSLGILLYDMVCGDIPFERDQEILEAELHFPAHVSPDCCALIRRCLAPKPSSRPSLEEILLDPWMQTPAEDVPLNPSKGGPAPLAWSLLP
# Tyrosine-protein kinase ZAP-70 (Homo sapiens), sequence (P43403 whole entry): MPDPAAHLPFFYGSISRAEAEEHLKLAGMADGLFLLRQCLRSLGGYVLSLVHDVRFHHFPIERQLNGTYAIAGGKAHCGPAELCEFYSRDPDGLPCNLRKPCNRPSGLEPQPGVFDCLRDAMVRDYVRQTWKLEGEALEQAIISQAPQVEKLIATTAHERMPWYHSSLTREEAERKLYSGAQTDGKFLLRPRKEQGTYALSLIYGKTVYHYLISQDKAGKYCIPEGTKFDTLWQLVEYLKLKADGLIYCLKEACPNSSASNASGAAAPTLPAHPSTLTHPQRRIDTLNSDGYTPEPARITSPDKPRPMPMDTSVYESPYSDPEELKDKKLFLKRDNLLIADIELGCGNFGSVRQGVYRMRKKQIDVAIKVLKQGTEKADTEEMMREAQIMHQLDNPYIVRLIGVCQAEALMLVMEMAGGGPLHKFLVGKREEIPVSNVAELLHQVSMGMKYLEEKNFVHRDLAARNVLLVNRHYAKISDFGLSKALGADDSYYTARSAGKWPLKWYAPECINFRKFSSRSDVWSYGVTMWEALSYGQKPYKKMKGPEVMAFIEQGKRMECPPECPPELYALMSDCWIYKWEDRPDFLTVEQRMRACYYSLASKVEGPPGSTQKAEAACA
smiles,measurement,setting,value
Cc1ccc(-c2cc(C(=O)Nc3ccnc(Cl)c3)nn2-c2ccc3ccccc3n2)cc1,Activity,[1],19.9%
same,Activity,[2],94%
same,Activity,[3],103%
same,Activity,[4],100%
same,Activity,[5],108%
same,Activity,[6],88%
same,Activity,[7],85%
same,Activity,[8],113%
same,Activity,[9],85%
same,Activity,[10],113%
same,Activity,[11],120%
same,Activity,[12],104%
same,Activity,[13],101%
same,Activity,[14],109%
same,Activity,[15],115%
same,Activity,[16],109%
same,Activity,[17],127%
same,Activity,[18],96%
same,Activity,[19],104%
same,Activity,[20],96%
same,Activity,[21],96%
same,Activity,[22],90%
same,Activity,[23],70%
same,Activity,[24],114%
same,Activity,[25],104%
same,Activity,[26],97%
same,Activity,[27],100%
same,Activity,[28],109%
same,Activity,[29],113%
same,Activity,[30],136%
